Measured values: PMC5621377 (Clinical cancer research : an official journal of the …, 2016)
“Also recorded” adds a separate entry of the source.

Assays:
[1] = Pharmacokinetics, plasma LC-MS/MS, non-compartmental analysis; format: in vivo, human
In short: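 Oral daily dosing at 50–1,200 mg/day. On Cycle 1 Days 1 and 18/21, blood was drawn pre-dose and at 0.5, 1, 2, 4, 6, 8 and 24 h, with further trough days. Parent drug and a metabolite in plasma were measured by validated LC-MS/MS (LLOQ 1.0 ng/mL). Non-compartmental analysis was used. Dose proportionality was fitted as ln(Cmax or AUC0–24) = α + β ln(dose). T1/2,acc came from the accumulation ratio; steady state was judged from troughs.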

[2] = system: Ki67 and phosphorylated Rb [pRb]; test: Pharmacodynamic biomarkers by immunohistochemistry in skin and tumor biopsies; format: in vivo, human
[3] = system: Jeko-1 MCL xenograft; settings: doses comparable to those achievable in humans; cited from earlier work

## CN(C)C(=O)c1cc2cnc(Nc3ccc(N4CCNCC4)cn3)nc2n1C1CCCC1 [ribociclib]
[1]; at the RDE (600 mg/day 3-weeks-on/1-week-off), oral
  mean effective half-life based on accumulation ratio (T1/2, acc): 32.6 h
[1]; dose range 50–1,200 mg/day
  dose proportionality of Cmax and AUC: slightly higher than dose proportional; also recorded: slightly more than proportional to dose
[1]; human, plasma, po
  Tmax: 1 to 5 h
[1]; trough concentrations after repeated daily dosing
  steady state reached by: ~8 days
[2]; 16 paired tumor biopsies
  post-treatment changes in pRb in tumor samples: not significant or consistent
[2]; 19 paired tumor biopsies, baseline to Day 15 of Cycle 1 or 2
  change of Ki67 in tumor biopsies: reductions of Ki67 from baseline were observed at higher ribociclib doses
[2]; 46 paired skin biopsies
  change of pRb in skin samples: Mean decreases of pRb in skin samples were observed at all dose levels
[2]; 48 paired skin biopsies, baseline to Day 15 of Cycle 2
  change of Ki67 in skin biopsies: post-treatment reductions of Ki67 were observed across all dose levels
[3]
  tumor response in xenograft: complete regressions
